From ChEMBL document CHEMBL1125460, “Antimalarial activity of new dihydroartemisinin derivatives. 5. Sugar analogues” (J Med Chem, 1992)
In brackets after ≈: the same amount, converted by molar mass.

Experiments:
[1] = test system: Plasmodium falciparum; assay: In vitro antimalarial activity against Plasmodium falciparum D6 Sierra Leone; format: functional, organism-based
Procedure, shortened: (§1)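 Compound dissolved in DMSO and 70% ethanol, then diluted in RPMI 1640 with 10% human plasma and tested over (1.56-100) × 10^-9 M. Parasites at 0.5% parasitemia, 1% hematocrit, incubated 24 h with compound before [3H]hypoxanthine was added, then a further 18 h. Read-out is [3H]hypoxanthine uptake. IC50 obtained by nonlinear regression of concentration-response data.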

[2] = test system: Plasmodium berghei; assay: Antimalarial activity for Plasmodium berghei infected mice (Mus musculus) (n=5) at 20 mg/kg/day; format: functional
[3] = test system: Plasmodium falciparum; assay: In vitro antimalarial activity against Plasmodium falciparum Indochina W2; format: functional, organism-based; procedure, shortened: as §1
[4] = test system: Plasmodium berghei; assay: Antimalarial activity for Plasmodium berghei infected mice (Mus musculus) (n=5) at 80 mg/kg/day; format: functional
[5] = test system: Plasmodium berghei; assay: Antimalarial activity for Plasmodium berghei infected mice (Mus musculus) (n=5) at 320 mg/kg/day; format: functional

| Compound | IC50 [1] [µg/mL] | No. of mice cured [2] | IC50 [3] [µg/mL] | No. of mice cured [4] | No. of mice cured [5] |
| --- | --- | --- | --- | --- | --- |
| C[C@H]1[C@@H](O[Si](C)(C)C)O[C@@H]2O[C@@]3(C)CC[C@H]4[C@H](C)CC[C@@H]1[C@@]24OO3 | 0.00111 (≈ 0.00311 µM) | 1 | 0.00042 (≈ 0.00118 µM) | 5 | 4 |
| C[C@H]1[C@@H](O[C@@H]2O[C@H](CO)[C@@H](O[C@@H]3O[C@H](CO)[C@@H](O)[C@H](O)[C@H]3O)[C@H](O)[C@H]2O)O[C@@H]2O[C@@]3(C)CC[C@H]4[C@H](C)CC[C@@H]1[C@@]24OO3 | 0.71 (≈ 1.17 µM) |  | 0.171 (≈ 0.281 µM) |  |  |
| CC(=O)O[C@@H]1[C@@H](OC(C)=O)[C@@H](C)O[C@H](COC(=O)CO[C@H]2O[C@@H]3O[C@@]4(C)CC[C@H]5[C@H](C)CC[C@@H]([C@H]2C)[C@@]35OO4)[C@H]1OC(C)=O | 0.00248 (≈ 0.00394 µM) | 0 | 0.00019 (≈ 0.000302 µM) | 0 | 5 |
| C[C@@H]1CC[C@H]2[C@@H](C)C(=O)O[C@@H]3O[C@@]4(C)CC[C@@H]1[C@]32OO4 [ARTEMISININ] |  |  | 0.00068 (≈ 0.00241 µM) |  |  |
| C[C@H]1[C@@H](O[C@@H]2O[C@H](CO)[C@H](O)[C@H](O)[C@H]2O)O[C@@H]2O[C@@]3(C)CC[C@H]4[C@H](C)CC[C@@H]1[C@@]24OO3 | 0.0131 (≈ 0.0294 µM) |  | 0.0356 (≈ 0.0797 µM) |  |  |
| C[C@H]1[C@@H](O[C@@H]2O[C@H](CO)[C@@H](O)[C@H](O)[C@H]2O)O[C@@H]2O[C@@]3(C)CC[C@H]4[C@H](C)CC[C@@H]1[C@@]24OO3 | 0.121 (≈ 0.272 µM) |  | 0.0341 (≈ 0.0763 µM) |  |  |
